Source: PubChem BioAssay
TRPML3 agonist: agonists of human TRPML3 channel. Q8TDD5. actives 0.29% (n = 220,000). activation, % at 3 µM. HEK293 TRPML3-YFP, Fluo-8 calcium fluorescence; 100% = the carbachol control signal. AID 1448;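 active = activation above its plate's cutoff, the mean activation of the plate's test wells plus 3 SD, cut at about 12% in these data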
Target sequence (Q8TDD5 whole entry, looked up): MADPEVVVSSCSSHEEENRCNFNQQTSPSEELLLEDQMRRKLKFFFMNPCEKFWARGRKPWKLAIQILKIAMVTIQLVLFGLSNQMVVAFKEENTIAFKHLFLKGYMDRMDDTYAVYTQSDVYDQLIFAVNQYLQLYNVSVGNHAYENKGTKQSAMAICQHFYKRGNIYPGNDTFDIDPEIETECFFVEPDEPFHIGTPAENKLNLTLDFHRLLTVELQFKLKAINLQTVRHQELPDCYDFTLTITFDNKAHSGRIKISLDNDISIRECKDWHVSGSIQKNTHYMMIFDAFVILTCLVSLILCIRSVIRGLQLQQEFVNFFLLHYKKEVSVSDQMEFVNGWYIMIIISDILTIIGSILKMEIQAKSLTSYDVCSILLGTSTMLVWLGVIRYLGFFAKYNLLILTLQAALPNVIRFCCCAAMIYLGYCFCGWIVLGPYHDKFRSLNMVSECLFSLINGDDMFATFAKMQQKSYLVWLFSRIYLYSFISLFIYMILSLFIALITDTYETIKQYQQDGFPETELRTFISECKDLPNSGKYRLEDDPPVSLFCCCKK
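Test system: HEK293 cells stably carrying human TRPML3-YFP; Doses: single dose, 3 µM final nominal compound, 0.3% DMSO final; Schedule: dye loading 1 h 37 °C then 30 min ambient, 125 s read; Technique: Fluo-8 calcium fluorescence; Benchmarks: high control carbachol 87 µM, low control DMSO.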
CRFR2-BP ag: agonists of human CRF-binding protein/CRF-R2 receptor complex; actives 0.46% (n = 350,000); HEK293 CRF-R2/CRF-BP, calcium dye fluorescence (FLIPR); percent of saturating CRF peptide response; activation, % at 13.2 µM;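 active = activation of at least 50%, plus an integration ratio under a set limit after plate pattern correction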
CRFBP-R2 block: CRF-BP/CRF-R2 complex antagonism. HEK293 CRF-R2/CRF-BP, CRF-induced calcium fluorescence. inhibition, % at 11.8 µM. actives 0.59% (n = 350,000). AID 588475;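 active = inhibition of the ligand-induced calcium signal above about 50% at the single tested concentration, limit read from the data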
TRPN1 ag: activates the zebrafish TRPN1 channel. HEK293 zebrafish TRPN1-YFP, Fluo-8 calcium fluorescence; 100% = response to 87 µM carbachol. activation, % at 3 µM. actives 0.18% (n = 220,000). AID 1424;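 active = activation above its plate's cutoff, the mean activation of test wells on that plate plus 3 SD, cut at about 19% in these data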
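System: zebrafish TRPN1-YFP in HEK293 cells / Dosing: 3 µM single point / Timing: dye loading 1 h at 37 °C, then 30 min room temperature / Signal: Fluo-8 calcium fluorescence, excitation 470-495 nm, emission 515-575 nm / Read-out basis: percent activation from peak over basal fluorescence ratio, control-normalized / Control set: high carbachol 87 µM, low DMSO alone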
TRPN1 ag 2: zebrafish TRPN1 agonism as TRPML3 agonist counter-screen. shares compounds with TRPML3 agonist. HEK293 zebrafish TRPN1-YFP, Fluo-8 calcium fluorescence; scaled: carbachol wells 100%, DMSO wells 0%. activation, % at 3 µM. actives 10% (n = 310);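 active = mean activation over replicates above a set limit taken from the earlier TRPN1 channel primary screen, cut at about 19% in these data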
TRPML3 ag conf: human TRPML3 agonism, confirmation; shares compounds with TRPML3 agonist; HEK293 TRPML3-YFP, Fluo-8 calcium fluorescence; 100% set by carbachol, 0% by DMSO; activation, % at 3 µM; actives 80% (n = 310);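 active = activation above a set limit derived from the earlier primary screen, cut at about 12% in these data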
Numbers stand for hits; – = inactive; · = not tested or not shown; ! = repeats disagree. An excerpt weighted towards active compounds, which were near 1.2% of everything screened.

SMILES	TRPML3 agonist	CRFR2-BP ag	CRFBP-R2 block	TRPN1 ag	others
CC(=O)Nc1cc(C(=O)N2CCC3(CC2)OCCO3)ccc1S(=O)(=O)c1ccc(C)cc1	–	–	98.1	–
Cn1c2ccccc2c2cnn(CC(=O)N3CCC4(CC3)OCCO4)c(=O)c21	–	·	·	–
COC(=O)C1=C(c2cccc(OCc3ccccc3)c2)C[C@@H]2CC[C@H]1N2C(=O)NCCOc1ccc(OC)cc1	·	–	–	·
O=P(/C(=N/O)N1CCOCC1)(N1CCOCC1)N1CCOCC1	–	–	54.8	–
CN(C)C=C1C(=O)N(C2CCCCC2)C(=O)N(C2CCCCC2)C1=O	–	–	–	–
CC1CCCN(c2ccc(C(=O)N3CCC4(CC3)OCCO4)cc2[N+](=O)[O-])C1 (centres undefined)	–	–	–	–
O=C(C(=O)N1CCOCC1)c1cn(Cc2ccc(F)cc2)c2ccccc12	–	–	–	–
C=CCn1c(O)c(/C=C/C=Nc2ccccc2)c(=O)[nH]c1=O	–	–	–	–
COc1ccc(-n2c(O)c(/C=C/C=Nc3ccccc3)c(=O)[nH]c2=O)cc1	26.7	104.6	–	42.6
O=c1[nH]c(=O)n(-c2ccccc2)c(O)c1/C=C/C=Nc1ccccc1	–	–	–	–
COc1ccc(N2C(=O)NC(=O)/C(=C\c3cn(C)c4ccccc34)C2=O)cc1	·	119.9	–	·
Cc1cc(C)n(-c2ccc(NN=C(C#N)C#N)cc2)n1	17.6	52.9	–	31.9
CN1CCN(C(=O)COc2ccc3ccccc3c2Br)CC1	–	–	–	–
O=C(Nc1nccs1)C(Cl)(Cl)Cl	–	–	–	–
CCOC(=O)C(O)(c1ccc(NC(=S)NC(=O)c2ccc(Cl)cc2Cl)cc1)C(F)(F)F (centres undefined)	–	147.8	–	–
O=[N+]([O-])c1cccc(CCl)c1	·	–	–	·
COc1ccc(N2C(=O)NC(=O)/C(=C/c3ccc(N4CCOCC4)cc3)C2=O)cc1	–	·	·	–
C[C@@H]1CCC2[C@@H](C)C(=O)O[C@@H]3OC4(C)CCC1[C@@]23OO4 (some centres undefined)	·	–	–	·
COC(=O)C(O)(c1ccc(NC(=S)NC(=O)c2ccc(Cl)cc2Cl)c(C)c1)C(F)(F)F (centres undefined)	–	–	–	–
COc1ccc(CNCCc2ccccc2F)c(OC)c1C	·	–	–	·
CCOc1ccc(-n2c(O)c(C=Nc3ccc(N(CC)CC)cc3)c(=O)[nH]c2=O)cc1	–	101.7	–	–
CCN(CC)c1ccc(N=Cc2c(O)n(Cc3ccccc3)c(=O)[nH]c2=O)cc1	–	190.0!	–	–
CCOC(=O)C1CCCN(c2ccc([N+](=O)[O-])c3nonc23)C1 (centres undefined)	112.6	207.8	–	290.9
O=C(Nc1ccc(Cl)cc1C(=O)c1ccccc1)c1ccco1	–	–	–	–
C=CCn1c(O)c(C(CC)=Nc2ccc(NC(C)=O)cc2)c(=O)[nH]c1=O	–	–	–	–
SMILES	TRPML3 agonist	CRFR2-BP ag	CRFBP-R2 block	TRPN1 ag	others
COc1ccc(Cn2c(O)c(/C=N/NC(=O)c3ccccc3)c(=O)[nH]c2=O)cc1	–	–	54.8	–
COC(=O)C1=C(c2ccccc2)C[C@@H]2CC[C@H]1N2C(=O)NCc1ccc(C(F)(F)F)cc1	·	–	–	·
COc1nc(C)nc(NC(=O)NS(=O)(=O)c2ccccc2Cl)n1	·	–	–	·
O=C1NC(=O)N(c2ccccc2)C(=O)/C1=C/c1ccc(Sc2ccccc2)o1	–	–	–	–
O=c1[nH]c(=O)n(C2CCCCC2)c(O)c1/C=C/C=Nc1ccccc1	–	112.3	–	–
Cc1ccccc1N1C(=O)NC(=O)/C(=C\c2ccc3c(c2)CCCN3Cc2ccccc2)C1=O	–	57.9	–	–
C=CCn1c(O)c(Cc2ccc(OCC)cc2)c(=O)[nH]c1=O	·	–	–	·
CCCCn1c(N)c(N(CCOC)C(=O)CN2CC=C(c3ccccc3)CC2)c(=O)[nH]c1=O	–	–	–	–
CC(C)(C)P(=O)(N1CCOCC1)N1CCOCC1	–	–	–	–
COC1C(C)OC(OC2CC(C)(O)Cc3cc4c(c(O)c32)C(=O)c2c(O)cc3c(c2C4=O)OC2OC3(C)C(O)C(N(C)C)C2O)C(OC)C1(C)OC (centres undefined)	·	198.1	–	·
Cc1ccc(-n2c(O)c(/C=C/C=Nc3ccccc3)c(=O)[nH]c2=O)cc1	–	53.2	–	–
CC1=NCCc2c1[nH]c1cc(O)ccc21	·	220.4	–	·
COC(=O)Cn1cc(/C=C2\C(=O)NC(=O)N(c3ccc(OC)cc3)C2=O)c2ccccc21	·	81.4	–	·
COC(=O)C(Cc1ccc(N(CCCl)CCCl)cc1)N=Cc1ccccc1O (centres undefined)	·	–	66.9	·
O=C(CN1CC=C(c2ccccc2)CC1)NC(=O)NCc1ccccc1	–	–	–	–
COc1nc2ccccc2c(=O)n1-c1ccc(Cl)cc1	–	–	–	–
COc1ccccc1N1C(=O)NC(=O)/C(=C/c2ccc3c4c(cccc24)CC3)C1=O	–	–	–	–
CCOC(=O)C(O)(c1ccc(NC(=S)NC(=O)c2ccc(Cl)cc2Cl)c(C)c1)C(F)(F)F (centres undefined)	11.9	113.9	–	22.1
O=C1NC(=O)N(c2cccc(Cl)c2)C(=O)/C1=C\c1ccc(Sc2nc3ccccc3[nH]2)o1	13.7	–	–	19.9
CCCCCCC(=O)c1c(O)n(-c2ccccc2OC)c(=O)[nH]c1=O (tested in a mixture with another compound)	–	–	–	–
Nc1cc(Cl)c2nonc2c1[N+](=O)[O-]	–	–	58.0	–
O=C1NC(=O)N(c2ccccc2F)C(=O)/C1=C/c1ccc(Sc2nc3ccccc3[nH]2)o1	46.1	–	–	43.0
COC(=O)C1=C(c2ccc(C(C)=O)cc2)C[C@@H]2CC[C@H]1N2C(=O)NCc1ccc(C(F)(F)F)cc1	·	67.6	–	·
COc1ccc2c(c1)CC1(CN2C)C(=O)NC(=O)N(CCc2ccccc2)C1=O (centres undefined)	–	–	–	–
CCN(CC)CCN=C(C)c1c(O)n(-c2ccccc2OC)c(=O)[nH]c1=O	–	–	86.6	–
SMILES	TRPML3 agonist	CRFR2-BP ag	CRFBP-R2 block	TRPN1 ag	others
CCOC(=O)c1c(N)n(Cc2ccco2)c2nc3ccccc3nc12	15.4	–	–	–	TRPN1 ag 2=–;TRPML3 ag conf=–
Brc1ccc(Oc2ccc(Br)cc2Br)c(Br)c1	·	–	–	·
Cc1ccc(/C=C2\C(=O)NC(=S)N(c3ccccc3F)C2=O)s1	–	–	–	–
C[C@H]1OC[C@@H](C[N+](C)(C)C)O1	98.9	–	–	71.4
O=C1NC(=S)NC(=O)C1=Cc1ccc2c(c1)CCN2CCCCl	–	–	–	–
CC(=O)OCC[N+](C)(C)C	99.8	–	–	75.2
O=C(CCl)Nc1nccs1	–	–	62.5	–
O=c1c2ccccc2nc(N2CCCC2)n1-c1ccc(Cl)cc1	–	–	63.7	–
N#CC(C#N)=NNc1ccc(-n2ccc(C(F)(F)F)n2)cc1	23.3	52.7	–	27.4
CN1CCN(c2ccc([N+](=O)[O-])c(SCCO)c2)CC1	–	–	–	–
CCN(CC)S(=O)(=O)c1ccc(NN=C(C#N)C#N)cc1	–	–	–	–
CC1OC(C[N+](C)(C)C)CC1O (centres undefined)	·	–	–	·
